Screening results as filed in PubChem.
CFTR F508del cor – correctors of CFTR F508del function in bronchial epithelial cells; CFBE cells, YFP halide quenching; stimulated with forskolin plus potentiator P3; % fluorescence drop versus neutral controls; activity (quench increase), % at 7.58 µM; 350,000 tested, 0.36% active; AID 720511;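 active means mean added fluorescence quench of at least 8% versus neutral control, with both replicates also reaching 8%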;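 further: cells transiently co-express mutant CFTR-F508del with the halide-sensitive YFP; corrector assay measuring rescue of mutant channel to the surface after 24 h compound exposure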
E-selectin induc – E-selectin induction on HUVECs; P16581; HUVEC E-selectin immunofluorescence imaging; normalized: neutral wells 0, TNF-alpha wells 100; activation, % at 7.58 µM; 260,000 tested, 0.37% active; AID 686992;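 active means mean E-selectin-positive cell signal at least 10% of the positive control, reached in at least 60% of replicates, without over 20% cell loss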
Target sequence (P16581 whole entry, looked up): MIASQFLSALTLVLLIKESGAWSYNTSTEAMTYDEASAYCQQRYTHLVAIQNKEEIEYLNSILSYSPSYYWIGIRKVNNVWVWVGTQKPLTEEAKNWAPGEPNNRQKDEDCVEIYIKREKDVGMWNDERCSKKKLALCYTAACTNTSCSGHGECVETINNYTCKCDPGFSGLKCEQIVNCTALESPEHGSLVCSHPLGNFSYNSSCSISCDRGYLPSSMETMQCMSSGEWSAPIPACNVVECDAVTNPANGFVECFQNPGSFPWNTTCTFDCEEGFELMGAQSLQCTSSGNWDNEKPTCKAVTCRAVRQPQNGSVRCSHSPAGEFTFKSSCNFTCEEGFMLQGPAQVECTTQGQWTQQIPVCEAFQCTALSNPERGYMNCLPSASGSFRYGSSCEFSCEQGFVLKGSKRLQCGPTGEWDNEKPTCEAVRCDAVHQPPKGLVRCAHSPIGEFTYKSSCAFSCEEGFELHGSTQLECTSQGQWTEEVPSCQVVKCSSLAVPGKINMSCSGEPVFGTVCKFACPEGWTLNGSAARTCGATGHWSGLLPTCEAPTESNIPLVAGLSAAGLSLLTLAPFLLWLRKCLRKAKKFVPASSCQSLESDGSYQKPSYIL
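Material: HUVEC primary endothelial cells; Amount: 3,000 cells per well; Dosing: single concentration; Medium: EGM-2 growth medium on 0.1% gelatin-coated wells; Read-out basis: percent E-selectin-positive cells; Signal: immunofluorescence imaging; Control set: TNF-alpha, DMSO.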
FGF22 binding – binders of recombinant human FGF22 by thermal shift | Q9HCT0 | SYPRO orange fluorescence; percent of sucrose octasulfate shift, DMSO zero | activity (Tm shift, normalised), % at 9.99 µM | 340,000 tested, 1.5% active | AID 651658;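 active means mean Tm shift, scaled 0 neutral to 100 positive control, at about 1.3% or above, every replicate too, limit read from the data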
DENV2 CPE – inhibitors of DENV2 cytopathic effect; DENV2-infected cells, cytopathic effect rescue, plate reader; CPE inhibition, % at 9.99 µM; 350,000 tested, 1.7% active; in the data active means CPE inhibition above about 20%, passing the limit was not always enough; tested in BHK-21 cells;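 further: 0% = median of neutral control wells and 100% = median of positive control wells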
ERAP1 HTS inh – ERAP1 (human) enzyme inhibition | inhibition, % at 10.7 µM | 340,000 tested, 0.15% active | AID 652197 | recombinant ERAP1, Leu-AMC fluorescence, 60 min;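 active means mean replicate inhibition of at least 30%, or all replicates individually reaching that 30% level; inactive means mean below 30% and not every replicate reaching it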;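 further: 0% = neutral control wells and 100% = L-leucinethiol positive control wells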
The depositor's hits bear a star; ? = inconclusive; · = not tested or not shown. Compounds with a hit are over-represented: about 3.7% of the library has one in this group of screens.

SMILES | CFTR F508del cor | E-selectin induc | FGF22 binding | DENV2 CPE | ERAP1 HTS inh
Cc1noc(C)c1NC(=O)Nc1ccc2c(c1)C(=O)N([C@@H](C)CO)C[C@@H](C)[C@@H](CN(C)S(C)(=O)=O)OCCCC[C@@H](C)O2 | -3 | 0 | 0 | 102* | -2
CCCCCCC1(C)NC(=S)N(c2ccccc2)N1 (configuration not stated) | 1 | · | 0 | -3 | 21
COc1cccc(CNC(=O)[C@H]2CCCN2C(=O)C2CCCN2C(=O)c2ccc(OC)c(F)c2)c1 (some centres not stated) | 3 | 0 | 0 | 28* | 1
COc1ccc2c3c([nH]c2c1)[C@H](CO)N(S(C)(=O)=O)CC31CN(C(=O)c2ccccc2)C1 | 0 | 0 | 0 | -2 | ·
CCC(=O)Nc1ccc(NC(=O)c2oc3ccccc3c2C)cc1 | 0 | · | 0 | 40* | 5
COC(=O)c1c(NC(=O)C(Cl)Cl)sc2c1C(C(=O)OC)CC2 (configuration not stated) | 0 | 0 | 0 | 122* | 6
CCOC(=O)C1CCN(c2cc(C)nc3ccc(OC)cc23)CC1 | -1 | 1 | 0 | 2 | -1
C[C@H](CO)N1C[C@H](C)[C@H](CN(C)Cc2ccncc2)Oc2ccc(NS(C)(=O)=O)cc2CC1=O | -1 | 257* | 0 | -2 | -4
COCC(=O)Nc1ccc2c(c1)OC[C@@H](C)N(CCC(F)(F)F)C[C@@H](C)[C@H](OC)CN(C)C2=O | -1 | 0 | · | -7 | 3
C[C@@H]1CCCCO[C@@H](CN(C)S(=O)(=O)c2ccc(Cl)cc2)[C@@H](C)CN([C@@H](C)CO)C(=O)c2cc(NC(=O)CCC(F)(F)F)ccc2O1 | 1 | 0 | 0 | -9 | 2
C[C@@H]1CN([C@@H](C)CO)C(=O)c2cc(NC(=O)CCC(F)(F)F)ccc2O[C@@H]1CN(C)Cc1ccc2c(c1)OCO2 | 1 | 0 | 0 | 29* | 1
CO[C@@H]1CN(C)C(=O)c2cc(NC(=O)c3cc(C)on3)ccc2OC[C@@H](C)N(CC2CC2)C[C@H]1C | 0 | 0 | · | · | ·
COC(=O)c1cc(C#N)c(OC)nc1C | -3 | · | 43* | -12 | 2
Cn1cc(C(=O)OCC2CCN(CCNS(C)(=O)=O)CC2)c2ccccc21 | 16* | 1 | 0 | -5 | 1
CC(=O)N1CCN(C(=O)COc2ccccc2C(=O)Nc2ccccc2)CC1 | 2 | 0 | 43* | 1 | 1
C[C@H]1CN([C@@H](C)CO)C(=O)c2cc(NC(=O)Nc3ccc(F)cc3)ccc2O[C@@H]1CN(C)C | -1 | 1 | 0 | 26* | 0
CC(c1ccccc1)C1OCC(C[N+]2(C)CCCCC2)O1 (configuration not stated) | 7 | 3 | 0 | -4 | 15
CCC(=O)N1C[C@H](C)[C@@H](OC)CN(C)C(=O)c2cc(NC(=O)c3ccc(F)cc3)ccc2OC[C@H]1C | 1 | 0 | 0 | -6 | 3
O=C(O)c1cccc(-n2sc3ccccc3c2=O)c1 | -5 | · | 1 | -17 | 90*
COc1ccc2c3c(n(C)c2c1)[C@H](CO)N(Cc1ccccc1Cl)CC31CCN(C(=O)CN(C)C)CC1 | 2 | 0 | 0 | 6 | -4
NS(=O)(=O)c1ccc(N2C(=O)C3CC=CCC3C2=O)cc1 (configuration not stated) | 2 | · | 44* | -12 | -1
COc1cccc(-c2ccc([C@H]3[C@@H](CO)N(C(=O)c4ccccn4)[C@H]3C#N)cc2)c1 | 15* | 0 | 0 | 3 | -2
CCC(=O)Nc1ccc2c(c1)C(=O)N(C)[C@@H]1CC[C@@H](CC(=O)NCc3ccccc3)O[C@@H]1CO2 | -1 | 1 | 0 | 4 | -2
COc1ccc(NC(=S)NC23CN4CN(CN(C4)C2)C3)c(OC)c1 | 1 | · | 44* | 17 | 2
CCCC(=O)Nc1ccc2c(c1)C(=O)N(C)C[C@H](OC)[C@@H](C)CN(S(=O)(=O)c1cn(C)cn1)[C@@H](C)CO2 | 5 | 0 | 0 | 0 | 4
SMILES | CFTR F508del cor | E-selectin induc | FGF22 binding | DENV2 CPE | ERAP1 HTS inh
COc1ccc(C(=O)Nc2ccc3c(c2)C(=O)N(C)C[C@H](OC)[C@@H](C)CN(C)[C@@H](C)CO3)cc1 | 0 | 8 | 0 | 11 | 2
C/C=C/c1ccc([C@@H]2[C@@H](CO)N[C@@H]2CN(CC)C(=O)c2ccccn2)cc1 | 3 | 0 | 0 | -4 | -1
CC(NC(=O)c1ccc(S(=O)(=O)N(C)C)cc1)c1ccccc1 (configuration not stated) | · | 1 | · | · | ·
Cc1ccc(-c2ccc3nnc(SCC(N)=O)n3n2)cc1 | 3 | · | 43* | 0 | -3
CCSc1nnc(CSc2ncccn2)n1C | -4 | 8 | 44* | 1 | 3
COc1ccccc1-c1ccc2n(c1=O)C[C@@H]1[C@@H](CO)[C@H](C(=O)N(C)C)[C@H]2N1C(=O)c1cccnc1 | 1 | 0 | 0 | 9 | 3
COC(=O)c1[nH]c2c(c1C)C(=O)CC(c1cccc(OC)c1)C2 (configuration not stated) | 8.4* | 0 | 0 | 3 | 1
CCSC1=NCCN1S(=O)(=O)c1ccc(Cl)cc1 | 1 | · | 43* | 7 | -2
COc1ccccc1C(=O)NCC(=O)N/N=C/c1ccc2c(c1)OCO2 | -2 | 0 | 0 | ? | 7
C[C@@H]1CN([C@H](C)CO)C(=O)c2cccc(NC(=O)c3cnccn3)c2O[C@H]1CN(C)S(=O)(=O)c1ccccc1 | -1 | 0 | · | · | ·
Cc1nn(-c2ccc([N+](=O)[O-])cc2)c2c1C(c1ccc(OC(F)F)cc1)N1C(=N2)C(=O)Nc2ccccc21 (configuration not stated) | -4 | · | 43* | 3 | 0
CN1C(=O)c2cc(NC(=O)c3ccc(F)cc3)ccc2OC[C@@H]2O[C@H](CC(=O)NC3CCC3)CC[C@H]21 | 4 | 0 | 0 | 0 | 1
CCC(=O)N1CC2(C1)[C@H](c1ccc(-c3ccccc3C)cc1)[C@H](CO)N2C(=O)CC | 2 | 0 | 0 | -11 | 4
CCc1nnc(NC(=O)CN2C(=O)NC3(CCCC3)C2=O)s1 | -2 | · | 0 | -1 | 39*
C[C@H](CO)N1C[C@H](C)[C@H](CN(C)C(=O)Nc2cccc3ccccc23)Oc2c(NC(=O)c3ccncc3)cccc2C1=O | -2 | -7 | 0 | 6 | 3
COc1ccc(S(=O)(=O)N[C@H]2CC[C@H](CC(=O)NCc3ccccc3F)O[C@@H]2CO)cc1 | 2 | 0 | 0 | 3 | -1
